Assay results reported in paper PMC7392586 (Circulation, 2020).
“And” between values parts separate entries of the source, which are not always exact repeats. Equal entries are not always repeated. Where two headings read alike, the source gives them in different places.

What was measured:
[1] = system: platelet reactivity index; details: CANTIC study; cited from earlier work
[2] = system: ADP-induced platelet aggregation in whole blood; experiment: Multiple electrode aggregometry; format: in vivo, human; details: % of patients
In short: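 STEMI patients not previously given a P2Y12 inhibitor. Hirudin-anticoagulated whole blood drawn at baseline and at 15 min, 30 min, 1, 2, 3 and 4–6 h after the study drug (bolus completion or oral ingestion); done at 2 centres. Blood diluted 1:2 in 0.9% NaCl, ADP-stimulated, aggregation recorded 6 min; AUC units. High residual reactivity: >46 U; percent of patients.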

[3] = system: platelet reactivity (P2Y12 reaction units); details: cited from earlier work; for HRPR (VerifyNow, cutoff PRU >208): 15 STEMI patients pretreated with ticagrelor
platelet inhibition = details: pharmacodynamic data on cangrelor; cited from earlier work
[4] = system: ADP-induced platelet aggregation in whole blood; details: cited from earlier work; for mean platelet inhibition before the end of infusion / patients achieving 100% platelet inhibition: part 2 of the trial; for mean platelet inhibition before the end of infusion: cangrelor 4 μg/kg/min
[5] = system: ADP-induced platelet aggregation in platelet-rich plasma; experiment: Light transmittance aggregometry; format: in vivo, human; details: for %IPA using LTA with ADP 20 µmol/L: at 30 minutes (primary endpoint), mean±SD
platelet function = details: 16 cardiac arrest survivors with STEMI, cited from earlier work

Molecule: CSCCNc1nc(SCCC(F)(F)F)nc2c1ncn2[C@@H]1O[C@H](COP(=O)(O)OP(=O)(O)C(Cl)(Cl)P(=O)(O)O)[C@@H](O)[C@H]1O [Cangrelor]
- nonresponders at vasodilator-stimulated phosphoprotein assay during drug infusion [1]: 3 out of 22
- High residual platelet reactivity: AUC>46 using ADPtest (Multiplate) ([2]; at 15 minutes): 8.6%
- High residual platelet reactivity: AUC>46 using ADPtest (Multiplate) ([2]; at 30 minutes): ≈ 14%
- High residual platelet reactivity: AUC>46 using ADPtest (Multiplate) ([2]; at 2 hours): ≈ 14%
- patients with PRU higher than 208 U during drug infusion ([3]; CANTIC study): No patient
- HRPR (VerifyNow, cutoff PRU >208) ([3]; at 15 minutes): 6.7%
- HRPR (VerifyNow, cutoff PRU >208) ([3]; at 1 hour): 0%
- HRPR rate (VerifyNow, cutoff PRU >208) ([3]; at the time of balloon inflation, 50 STEMI patients): 10%
- degree of platelet inhibition (platelet inhibition): > 80%
- mean IPA ([4]; infusion 4 μg/kg/min for up to 69 hours, at 24 hours, 14 patients with unstable angina or non–Q-wave MI, whole blood impedance aggregometry, ADP 3 μmol/L): 98.7±2.1%
- mean %IPA ([4]; infusion at 4 μg/kg/min, elective or urgent PCI, impedance aggregometry in heparinized blood, ADP 3 μmol/L): 99%
- mean platelet inhibition before the end of infusion [4]: 100%
- patients achieving 100% platelet inhibition [4]: 95%
- %IPA using LTA with ADP 20 µmol/L [5]: 34.1±22.5%
- platelet function, median (Multiplate Analyzer) (platelet function; targeted temperature management, interquartile range 10 to 25): 18 U
- HRPR (Multiplate Analyzer, <46 U cutoff) (platelet function): none had HRPR

Molecule: CC(=O)Oc1cc2c(s1)CCN(C(C(=O)C1CC1)c1ccccc1F)C2 (stereo not shown) [Chewed Prasugrel, Prasugrel]
- %IPA using LTA with ADP 20 µmol/L [5]: 10.5±11.0%

Molecule: CC(=O)Oc1cc2c(s1)CCN(C(C(=O)C1CC1)c1ccccc1F)C2 (stereo not shown) [Integral Prasugrel, Prasugrel]
- %IPA using LTA with ADP 20 µmol/L [5]: 6.3±11.4%

Molecule: CCCCS(=O)(=O)N[C@@H](Cc1ccc(OCCCCC2CCNCC2)cc1)C(=O)O [Tirofiban]
- %IPA using LTA with ADP 20 µmol/L [5]: 95.0±8.9% and 95.0±9.0%
- HRPR rates (platelet aggregation >59% at LTA after ADP 20 µmol/L) ([5]; during drug infusion / within the first 2 hours): No patient

B1: abciximab (antibody, chains of the INN, looked up, V domains shown)
VH: EVQLQQSGTVLARPGASVKMSCEASGYTFTNYWMHWVKQRPGQGLEWIGAIYPGNSDTSYIQKFKGKAKLTAVTSTTSVYMELSSLTNEDSAVYYCTLYDGYYVFAYWGQGTLVTVSA
VL: EIVLTQSPVTLSVTPGDSVSLSCRASRDISNNLHWFQQTSHESPRLLIKYASQSMSGIPSRFSGSGSGTDFTLSINSVETEDFGMYFCQQTNSWPYTFGGGTKLEIK
modifications: Fab
- mean platelet inhibition before the end of infusion [4]: 100%
- patients achieving 100% platelet inhibition [4]: 100%
